The subject of the series is MS2 coat protein. Kind of series: apparent Kd, MS2 coat protein; higher = weaker binding; RNA-MaP array; FMN 200 µM where present. An outline of the steps:
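The apparent Kd comes from binding curves fitted cluster by cluster, filtered, and summarised as a median. Those curves followed SNAP-549-labelled MS2 coat protein from 0.7 or 1.5 nM, doubling to 3 µM, on Illumina sequencing-chip clusters where stalled E. coli RNA polymerase had transcribed the designs, without and then with constant ligand. The buffer was 100 mM Tris-HCl pH 7.5, 80 mM KCl, 4 mM MgCl2, BSA, DTT, yeast tRNA and Tween-20, and green signal was normalised to red-channel RNA signal and control-cluster median Fmax.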

The mark [1] stands for this setting: designed as: ON switch for flavin mononucleotide, no ligand.
Setting [2] is: ligand present: flavin mononucleotide, designed as: ON switch for flavin mononucleotide.
Setting [3] is: designed as: OFF switch for flavin mononucleotide, no ligand.
Where [4] appears, read: ligand present: flavin mononucleotide, designed as: OFF switch for flavin mononucleotide.

The values below come from the EternaBench riboswitch data.

As a reminder, the apparent Kd is a dissociation constant that holds for the conditions of the assay. “AUUAUACAUGAGGAUCACCCAUGUAAUUAAUUAAUUAAGAUCUAGGAUAUCAGCUCGAUUAGAGCUGAGAAGGAGAUCACAUGU”: the “apparent Kd” value is, setting by setting: under setting [1], 29.9 nM; under setting [2], 18.7 nM.

Turning to “UGUGUGUGGCAGGAUAUUCCGGUCGUUGGUCGGGAAGAAGGGUCUACAUGAGGAUCACCCAUGUGACCGGUUGA”, the “apparent Kd” value was determined as 27 nM under setting [3] and 27.5 nM under setting [4].

For the sequence “CGUAUUAUUCAGAAGGCACUUCUCAUGUUACAUGAGGAUCACCCAUGUUUGUGAGGAUAUGAAUAUAGUUGUUGGUGUAUUAUA”, the “apparent Kd” value worked out at 7.25 nM under setting [3] and 8.59 nM under setting [4].

For the sequence “GUACAUGAGCAGAAGGGCAAUUAAUUAAAUUUUUAUGUUUAUCAGAUAUGCAGGAUAUGUUAAACAUGAGGAUCACCCAUGUAC”, the “apparent Kd” value reads like this: under setting [1], 129 nM; under setting [2], 65.8 nM.

For “CACCGCGACAACGCGGUGUCACAUGAGGAUCACCCAUGUUCACAGGAUAUGCGAUAGCCAACGAAGCAGAAGGGUGAUUACUUA”, the “apparent Kd” value reads like this: under setting [1], 41.1 nM; under setting [2], 111 nM.

Take “ACUGUCCGAGAGAAGGGAACAUGAGGAUCACCCAUGUUACCUCACCUGGUGACGGAACUCCAAGUUCAGGAUAUCUCGGGCGGC”: the “apparent Kd” value reads like this: under setting [3], 5.14 nM; under setting [4], 7.59 nM.

For “GGAUGACAAAGUCAUCCAAUACGAACAUGAGGAUCACCCAUGUAGGAUAUGCUACAUGAGGAUCACCAGAAGGACAUGUGCCUU”, the “apparent Kd” value runs as follows: under setting [3], 123 nM; under setting [4], 135 nM.

“CAUGUCCUCACAGGAUAUGCACCACUUUGUGGUGCAGAAGGGUGGUUACAUGAGGAUCACCCAUGUGGACAUGAUAUAUUUAAU”: the “apparent Kd” value by setting is: under setting [1], 93.7 nM; under setting [2], 1150 nM.

With “UGGUACUAGGGAGGAUAUGGGAAGAUACAUGAGGAUCACCCAUGUUUAAGAAUGACGAGAGGCAACUAGAAGGCCCUAGUACCU”, the “apparent Kd” value under setting [1] amounted to 328 nM and the “apparent Kd” value under setting [2] worked out at 25.9 nM.

On to “CUUUUGUGAGGAUAUCAGUAGUAAAAUAAUAAUAUUACUACUGAGAAGGCACAUGAGGAUCACCCAUGUUCCUC”, for which the “apparent Kd” value runs as follows: under setting [3], 40.5 nM; under setting [4], 267 nM.

In the case of “GUCCUUUCUGAGGAUAUUAUCUUUUUCGAUUGAUAAGAAGGCAGUACAUGAGGAUCACCCAUGUGGGUUGUCUG”, the “apparent Kd” value by setting is: under setting [3], 31 nM; under setting [4], 131 nM.

On to “CUUUUGUGAGGAUAUCAGUAGUAAAUAAAUAAAUUAACUACUGAGAAGGCACAUGAGGAUCACCCAUGUUCCUU”, for which the “apparent Kd” value is, setting by setting: under setting [3], 13 nM; under setting [4], 29.4 nM.

For the sequence “UGGUACGAGGGAGGAUAUGGGAAGAUACAUGAGGAUCACCCAUGUUUAAGAAUGCCGAGAGGCAACUAGAAGGCCCUAGUACCU”, the “apparent Kd” value came out at 583 nM under setting [1] and 21.9 nM under setting [2].

Consider “UUAUAAAGUGUGAGGAUAUGCUGGUCCUUAGAUCAGCAGAAGGCACAUGAGGAUCACCCAUGUAAUAUAUUUUU”, for which the “apparent Kd” value reads like this: under setting [3], 38.4 nM; under setting [4], 185 nM.

Regarding “ACUUUACGAGGAUAUACUGUCGGGCCUCGGGCAUACAUGCGACAUGAGGAUCACCCAUGUAGAAGGCGUUUACU”, the “apparent Kd” value amounted to 29.5 nM under setting [3] and 92 nM under setting [4].

Consider “GCUGCAUAGGCAGGAUAUGCAACAAUUAGAAUAAAAUAUAACUAAUUGACAUGAGGAUCACCCAUGUAGAAGGGCCUGUGCAGU”, for which the “apparent Kd” value reads like this: under setting [3], 21.1 nM; under setting [4], 19.6 nM.

For “UCCUCUUUGAAGAAGGCGUGGUUAUGCUAGCCGCGAGGAUAUUCACAUGAGGAUCACCCAUGUGGAUUUCAGUCCGCUCAAAAC”, the “apparent Kd” value runs as follows: under setting [3], 10.2 nM; under setting [4], 22.9 nM.

“AGUGCGAUGGGAGGAUAUCAUGGUCUAAUUAAUAAAAGGAUCACAUGAGGAUCACCCAUGUGUCAUGAGAAGGCCCUCGAGACC”: the “apparent Kd” value under setting [1] amounted to 74.2 nM and the “apparent Kd” value under setting [2] was 11.2 nM.

“AUCUAAGAAUUAAUUGUGACUGACAGAAGGCAAUAGAAUGAGACCGACAUGAGGAUCACCCAUGUUGAGGAUAUGUCUUGCUAC”: the “apparent Kd” value by setting is: under setting [3], 6.53 nM; under setting [4], 6.74 nM.

As for “CCUCCUGCAAAGGAUAUCGCGCGGUGACGCUGUCGAGAAGGUUGUACAUGAGGAUCACCCAUGUGGUAUAAGAU”, the “apparent Kd” value under setting [3] was 202 nM and the “apparent Kd” value under setting [4] was determined as 472 nM.

On to “UAGGUUGUCGUAGGAUAUGUAGGAUAUUCCUACAUGAGGAUCACCCAUGUUAGCAUGGAAGAAGGACAGAAGGACGAUGACCUU”, for which the “apparent Kd” value by setting is: under setting [1], 889 nM; under setting [2], 15.6 nM.

Take “UGGUAACAUGAGGAUCACCCAUGUCAGGAUAUCAGUAAGAAUAGAUGAGAGUAGAAGAUGAGAAGGGACUAUAU”: the “apparent Kd” value reads like this: under setting [3], 29.4 nM; under setting [4], 24.4 nM.

For the sequence “GAGUAGUUGAAAGGAUAUGCAUUGUUAUAGAAUGCAGAAGGUUCUAACAUGAGGAUCACCCAUGUAGGACUAUUCCUGUGUAUC”, the “apparent Kd” value is 12.1 nM under setting [1] and 9.82 nM under setting [2].

As for “AGUAACAGAGGAUAUACUAUUUUAUGUAUUUAUUAUUUUGAACAUGAGGAUCACCCAUGUAGAAGGCUGAAUAA”, the “apparent Kd” value worked out at 27.1 nM under setting [3] and 22 nM under setting [4].

As for “AGCUGUGGCAGAGGAUAUACAAUCCUAAUCCAUUGCAAAUAGCGAUGGACAUGAGGAUCACCCAUGUAGAAGGCUGUCUCAGCA”, the “apparent Kd” value reads like this: under setting [3], 297 nM; under setting [4], 65.2 nM.

For “AAAAAACAAGGAUAUACGCAGGAGGGUUGUCUUAAUUUUUGACAUGAGGAUCACCCAUGUAGAAGGUGUUAAAA”, the “apparent Kd” value was found to be 237 nM under setting [3] and 507 nM under setting [4].

“ACAUGAGGAUCACCCAUGUGAGGAUCACCCAUGUUAUAUUUCAGAAGGCUCGUGUGUUUGAUGAGAGAGGAUAUGGAAUAUAGG”: the “apparent Kd” value amounted to 101 nM under setting [3] and 71.1 nM under setting [4].

On to “AUAUUUAUUUAGAAGGACAUGAGGAUCACCCAUGUCGCUGGGCCCGGGAAACCGGGCCCGGCCAUGUAGGAUAUAGAUAGAUAU”, for which the “apparent Kd” value runs as follows: under setting [3], 8.53 nM; under setting [4], 9.17 nM.

For the sequence “GGAUGACAAAGUCAUCCAUAACGAACAUGAGGAUCACCCAUGUAGGAUAUGCUACUCAAAGAGUAGCAGAAGGACAUGUGCCUU”, the “apparent Kd” value under setting [3] worked out at 36 nM and the “apparent Kd” value under setting [4] is 239 nM.

As to “UGGUGUGAAGGAUAUACAUGAGGAUCACCCAUGUAUGUGGUGUGUGUUGAGGUGGAGGGUAGAAGGUCAGGUGG”, the “apparent Kd” value by setting is: under setting [3], 38.2 nM; under setting [4], 39.5 nM.

In the case of “GUAGCAUACCGAGGAUAUUCAUACCGGAAACGGACAUGAGGAUCACCCAUGUUUAGAAAUAAUUGGGAGAAGGCGGAAUGCUAC”, the “apparent Kd” value by setting is: under setting [1], 232 nM; under setting [2], 44.7 nM.

As for “CUUUUGUUAGGAUAUUAGUAGUAAAUAAAUAAAAUUACUACUGAGAAGGCACAUGAGGAUCACCCAUGUUCCUC”, the “apparent Kd” value is, setting by setting: under setting [3], 26 nM; under setting [4], 31.4 nM.

Consider “UUGUUGUGUGUAGGAUAUGCAUAUUAUUAUUAUGCAGAAGGACAUGAGGAUCACCCAUGUAUAUUAUUAUUAUAUAUUAUAUAU”, for which the “apparent Kd” value came to 31.1 nM under setting [3] and 36.6 nM under setting [4].

As to “GACUGAUUGUAGAAGGUACUUAAUACUCAUGUAACAUGAGGAUCACCCAUGUAUCAACAAUAUUGUAAGGAUAUACAUAUCUCA”, the “apparent Kd” value under setting [1] was found to be 231 nM and the “apparent Kd” value under setting [2] stood at 103 nM.

Consider “CCUGCACAUGAGGAUCACCCAUGUCAGGAUAUCUCGCCGUCGGCUUGCCGACGGUAUUAGAGAAGGGACACGGG”, for which the “apparent Kd” value reads like this: under setting [3], 29.3 nM; under setting [4], 26 nM.

Regarding “CUUUAUCACUAUACAUGAGGAUCACCCAUGUUAUCAUCAUGAGAGGAUAUCGUAUUUGGAUUUUUCGAGAAGGCUCUUUUGUAU”, the “apparent Kd” value reads like this: under setting [1], 108 nM; under setting [2], 77.1 nM.

On to “GCCAGGGAUUCAGGAUAUAUUAGCCGAGGCCGAGUAGAAGGGAAAUCCUGACAUGAGGAUCACCCAUGUCGACCCGCCUUCCUC”, for which the “apparent Kd” value runs as follows: under setting [1], 20.5 nM; under setting [2], 21.1 nM.

In the case of “CCUGGCACAUAGAAGGGUACAUGGCCUCUGCUACAUGAGGAUCACCCAUGUGCAGGAUAUGUGUGCCAGACUAUGCCGGUGUAA”, the “apparent Kd” value under setting [3] turned out to be 20.2 nM and the “apparent Kd” value under setting [4] was 16.1 nM.

On to “AGCUACGUUUCGUAGCAGCUAGAAAAGGAUAUUCAAUUUUUCACAUGAGGAUCACCCAUGUAUGUGAAGAAGGCGCCUAGAAAG”, for which the “apparent Kd” value reads like this: under setting [1], 50.4 nM; under setting [2], 35.9 nM.

For the sequence “GACCUACAUGAGGAUCACCCAUGUGAGGAUAUAUUGUUAUUUUUAAUAUUUUUUAGUGGUAGAAGGCGCGUGAU”, the “apparent Kd” value was determined as 18.4 nM under setting [3] and 17.3 nM under setting [4].

“AUGCUUCACACAGGAUAUACAUGAGGAUCACCCAUGUGUCCACCGUAGCUGACACGAGCUACGCGGUAGAAGGGUGUGAAGCAU”: the “apparent Kd” value by setting is: under setting [3], 18 nM; under setting [4], 33.3 nM.

Consider “GCAGAUCACGUGAGGAUAUCGUCUACCUCGGUAGUCGAGAAGGCACAUGAGGAUCACCCAUGUGAGUGUUCUGC”, for which the “apparent Kd” value is, setting by setting: under setting [3], 20.1 nM; under setting [4], 19.5 nM.

For “UUUAGUAUCUAGGAUAUCUAGUACAUAGUAUCUAGAGAAGGAGAUACAUGAGGAUCACCCAUGUUCUGUGAUCU”, the “apparent Kd” value under setting [3] is 210 nM and the “apparent Kd” value under setting [4] came to 36.4 nM.

Take “UAAGUCUAAUGAGGAUAUCGUAAUGAAACAUUAUGAGAAGGCAUACAAUCAUGAGGACAUGAGGAUCACCCAUGUUGUGACCAU”: the “apparent Kd” value amounted to 33.6 nM under setting [1] and 16.2 nM under setting [2].

As to “AACGCGUCAGGAUAUGCCAUAAAUUACCUAGUACGACCAUAGCAGAAGGGACAUGAGGAUCACCCAUGUGGGUA”, the “apparent Kd” value reads like this: under setting [3], 92 nM; under setting [4], 67.6 nM.

With “AAACCACAUGAGGAUCACCCAUGUCAAGAGAGACUAGGAUAUCUGAAUUAAUUAAAUUAAGGAGAAGGAGUGAAAA”, the “apparent Kd” value is 121 nM under setting [1] and 64.8 nM under setting [2].

“GAAAGAAAUCCAACAUGAGGAUCACCCAUGUUAGGCCAGUGGCAGGAUAUGGUGGGACUGAUGCACCAGAAGGGUCAGGUGGGC”: the “apparent Kd” value is, setting by setting: under setting [1], 17.9 nM; under setting [2], 10 nM.

As for “GCUUGUAGAGGAUAUACAAGGGCCUUAGCGGAAAACUCCGCACAUGAGGAUCACCCAUGUAGAAGGCUACCACC”, the “apparent Kd” value turned out to be 16.1 nM under setting [3] and 97.9 nM under setting [4].
